Screening data (PubChem)
A3G deaminase: blocks human APOBEC3G single-stranded DNA deamination; actives 0.28% (n = 330,000); recombinant A3G, ssDNA deamination FAM/TAMRA fluorescence; Q9HC16; inhibition, % at 20 µM; AID 493012;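 active means inhibition of at least 40% at 20 µM, with no more than 30% in the related APOBEC3A deaminase screen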;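 further: plate controls were DMSO wells with A3G for no effect and wells lacking A3G enzyme for full effect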
Target sequence (Q9HC16 whole entry, looked up): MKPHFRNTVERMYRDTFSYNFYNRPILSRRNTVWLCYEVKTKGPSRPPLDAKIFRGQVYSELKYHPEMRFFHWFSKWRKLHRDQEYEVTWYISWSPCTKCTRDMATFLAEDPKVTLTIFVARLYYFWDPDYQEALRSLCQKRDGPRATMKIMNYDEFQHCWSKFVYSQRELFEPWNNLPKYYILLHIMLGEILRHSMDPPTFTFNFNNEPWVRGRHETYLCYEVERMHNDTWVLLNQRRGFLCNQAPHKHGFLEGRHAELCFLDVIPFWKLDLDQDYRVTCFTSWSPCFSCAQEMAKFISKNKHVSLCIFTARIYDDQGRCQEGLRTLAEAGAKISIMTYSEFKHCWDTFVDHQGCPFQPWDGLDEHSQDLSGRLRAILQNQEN
APOBEC3A inh: human APOBEC3A DNA deaminase inhibition | recombinant A3A, FAM/TAMRA ssDNA deamination fluorescence | P31941 | inhibition, % at 20 µM | actives 0.41% (n = 330,000) | AID 493011;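 active means at least 40% inhibition at 20 µM here, with at most 30% in a related deaminase screen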;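 further: plate controls were A3A with DMSO for no effect and wells lacking A3A enzyme for full effect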
Target sequence (P31941 whole entry, looked up): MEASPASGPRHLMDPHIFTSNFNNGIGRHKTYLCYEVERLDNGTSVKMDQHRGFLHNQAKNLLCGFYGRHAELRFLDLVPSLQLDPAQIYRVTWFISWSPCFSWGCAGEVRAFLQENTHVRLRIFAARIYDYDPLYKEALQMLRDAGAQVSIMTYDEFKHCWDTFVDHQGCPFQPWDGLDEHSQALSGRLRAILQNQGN
FN deposition inh: fibronectin deposition inhibition | AH1F fibroblasts, Alexa488-fibronectin deposition fluorescence, overnight | inhibition, % at 12.6 µM | actives 0.086% (n = 350,000);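 active means mean inhibition across replicates of 30% or more, regardless of how many single replicates reach that level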;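 further: positive control wells lacked labelled fibronectin entirely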
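Material: AH1F fibroblast monolayer depositing Alexa488-labelled fibronectin into matrix | Input: 10000 AH1F cells/well | Medium: DMEM plus 2% serum, read in PBS | Reagent: Alexa488-fibronectin, 24 nM final in well | Compound dosing: One dose per compound, pinned | Schedule: 1 h adhesion, overnight exposure | Measured by: Fluorescence at 485 nm excitation, 525 nm emission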
ABHD5-PLIN5 inh: blocks binding of human ABHD5 to perilipin-5 | Split G. princeps luciferase complementation, luminescence, 4 h | inhibition, % at 4 µM | actives 0.78% (n = 360,000) | AID 602281;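 active means inhibition above the mean inhibition across every tested compound plus 3 SD, cut at about 22% in these data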;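 further: 0% = DMSO only wells and the 100% control is not disclosed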
ABHD5-PLIN5 conf: confirmation of human ABHD5-PLIN5 interaction inhibitors; shares compounds with ABHD5-PLIN5 inh; biochemical ABHD5-PLIN5 interaction, luminescence; inhibition, % at 4 µM; actives 67% (n = 2,200); in the data active means inhibition above about 23%;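 further: 0% = DMSO vehicle wells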
HNF4 counter: counter-screen for ABHD5-PLIN5 inhibitors: HNF4 split-luciferase; actives 77% (n = 2,200); AID 651674; shares compounds with ABHD5-PLIN5 inh; HNF4 dimerization, luminescence, biochemical; inhibition, % at 4 µM;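 active means mean inhibition across replicate wells exceeding the computed hit threshold, cut at about 13% in these data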;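 further: light from luciferase halves that rejoin when HNF4 fusion proteins dimerize; 0% = DMSO only wells and the 100% control is not given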
Numbers without * were called inactive; . = no result given. Rows were chosen to be rich in hits. Some 1.2% of all compounds tested hit in one or more screens of this group.

SMILES | A3G deaminase | APOBEC3A inh | FN deposition inh | ABHD5-PLIN5 inh | ABHD5-PLIN5 conf | HNF4 counter
NS(=O)(=O)c1ccc(N2CCCCCC2)c([N+](=O)[O-])c1 | 1 | 3 | . | 74* | 2 | 13*
O=C(O)c1ccccc1C(=O)Nc1nccs1 | -12 | -2 | 8 | 5 | . | .
O=[N+]([O-])/C=C/c1cc2ccccc2[nH]1 | -5 | -3 | 7 | 41* | 71* | 58*
CO[C@H]1CN(C)C(=O)c2ccc(NC(=O)C3CCOCC3)cc2OC[C@H](C)NC[C@@H]1C | . | . | 4 | . | . | .
O=P(CCCCCCCCCP(=O)(c1ccccc1)c1ccccc1)(c1ccccc1)c1ccccc1 | -6 | -2 | 9 | 23* | -1 | -1
CCCCCCCCN1C(=O)[C@H](CC(=O)NCc2ccc(C)o2)C[C@@]2(C(=O)OCC)CCC=C12 | . | . | -8 | 31* | 28* | 16*
FC(F)(F)CN1C[C@@H]2C(c3ccc(Br)cc3)[C@H](C1)N2CC(F)(F)F (some centres not stated) | . | . | -1 | . | . | .
CCCNC(=O)Nc1ccc2c(c1)C(=O)N(C)C[C@H](OC)[C@H](C)CN(Cc1ccccc1)[C@H](C)CO2 | . | . | -11 | . | . | .
COc1ccccc1N(C(=O)CCl)c1cn(C(C)=O)c2ccccc12 | -5 | -4 | -1 | 7 | . | .
CC(C)Oc1ccc(C(=O)/C=C2/C(=O)Nc3ccccc32)cc1 | -5 | -4 | 4 | 62* | 82* | 86*
N#Cc1c(NC(=O)c2nc3ncccn3n2)sc2c1CCCCC2 | -1 | 0 | . | -5 | . | .
CO[C@@H]1CN(C)C(=O)c2ccc(NS(=O)(=O)c3cn(C)cn3)cc2OC[C@@H](C)NC[C@@H]1C | . | . | -7 | . | . | .
COc1cccc(C(=O)N2C[C@@H]3[C@H](c4ccccc42)[C@H](CO)N3C(=O)c2cccc(F)c2)c1 | . | . | -4 | . | . | .
COc1cccc(S(=O)(=O)N[C@@H]2CC[C@@H](CC(=O)NC3Cc4ccccc4C3)O[C@H]2CO)c1 | . | . | -27 | . | . | .
O=C(O)C(C(=O)/C=C/c1ccco1)=C1SCCS1 | 53 | 90 | . | 45* | 21 | 31*
CS(=O)(=O)Nc1ccc2c(c1)[C@@H]1C[C@@H](CC(=O)NCc3cc(F)ccc3F)O[C@H](CO)[C@@H]1O2 | . | . | -5 | . | . | .
Cc1ccc(-c2nn(-c3ccccc3)cc2CN(Cc2ccccc2)C(=O)c2ccco2)o1 | -5 | -2 | 1 | 38* | 15 | 21*
O=C(/C=C/c1ccc(Br)cc1)c1ccco1 | -6 | -2 | 10 | 79* | 99* | 99*
C[C@@H]1CN([C@@H](C)CO)C(=O)Cc2cc(NS(=O)(=O)c3cn(C)cn3)ccc2O[C@H]1CN(C)C(=O)Nc1ccc(F)cc1 | . | . | 3 | . | . | .
COc1cccc(NC(=O)c2nc(SC)ncc2Cl)c1 | -10 | -2 | 7 | -2 | . | .
C[C@@H]1CN([C@@H](C)CO)C(=O)c2ccccc2-c2ccccc2CO[C@@H]1CN(C)S(=O)(=O)c1cn(C)cn1 | . | . | 14 | . | . | .
COc1ccc(C2=CC3=C(Br)C(=O)C(C)(OC(=O)C4CCCC4)C(=O)C3=CO2)cc1 (configuration not stated) | 1 | 13 | . | -6 | . | .
CN(O)/C=C1\C(=O)Nc2ccccc21 | -1 | 0 | . | -34 | . | .
O=C(NCCCN1CCOCC1)/C(=C/c1ccc(-c2cccc([N+](=O)[O-])c2)o1)NC(=O)c1ccccc1 | . | . | 8 | -3 | . | .
C/C=C/c1ccc([C@@H]2[C@@H](CNC(=O)c3ccccc3)N(C(C)=O)[C@H]2CO)cc1 | . | . | -7 | . | . | .
SMILES | A3G deaminase | APOBEC3A inh | FN deposition inh | ABHD5-PLIN5 inh | ABHD5-PLIN5 conf | HNF4 counter
O=c1[nH]c(/C=C\c2cccc(O)c2)nc(O)c1[N+](=O)[O-] | 11 | 4 | 0 | 52* | 52* | 43*
Cc1ccc(S(=O)(=O)n2cccc2/C=C/[N+](=O)[O-])cc1 | . | . | -1 | 46* | 101* | 102*
CC(C)c1nnc(NC(=O)CCc2ccccc2)s1 | -8 | 4 | 4 | 10 | . | .
CCn1c(Cl)c(C=O)s/c1=N\S(=O)(=O)c1ccccc1 | 8 | -6 | 50* | 48* | 71* | 105*
O=C(/C=C/c1ccc(Br)cc1)c1ccc(NC(=O)c2ccco2)cc1 | 0 | -2 | . | 29* | 61* | 46*
CCC1(C(=O)OC)NC(c2ccco2)C2C(=O)N(c3ccccc3)C(=O)C21 (configuration not stated) | -7 | -4 | 0 | 25* | 11 | 13*
CCSc1nnc(-c2c[nH]c3ccccc23)o1 | 6 | -1 | . | 98* | 5 | 4
S=C(NCCCN1CCOCC1)N1CCN(c2nc(-c3ccc(Cl)cc3)cs2)CC1 | -4 | -2 | 3 | 32* | 17 | 3
Cc1ccc(NS(=O)(=O)c2ccc(N3CCN(c4ccc(O)cc4)CC3)c([N+](=O)[O-])c2)c(C)c1 | -7 | -4 | 10 | 35* | 12 | 10
O=C(Cc1ccccc1)Nc1cccc(N2C(=O)C=CC2=O)c1 | . | . | 16 | 29* | 47* | 107*
Cc1ccccc1Oc1nc2c(C)cccn2c(=O)c1/C=C(\C#N)C(=O)NC1CCS(=O)(=O)C1 (configuration not stated) | -4 | -2 | -2 | 46* | 62* | 49*
CN1C2CCC1/C(=C\c1ccc(F)cc1)C(=O)/C2=C/c1ccc(F)cc1 | -10 | -4 | -6 | 12 | . | .
C=C1C(=O)[C@]23C[C@H]1CCC2[C@@]1(C)C(C[C@@H]3O)[C@](C)(C(=O)OC)CC[C@@H]1O (some centres not stated) | . | . | -1 | 39* | 67* | 108*
C[C@H](CO)N1C[C@H](C)[C@H](CN(C)C(=O)C2CC2)Oc2cc(-c3cncnc3)ccc2S1(=O)=O | . | . | 4 | . | . | .
Cc1ccc2nc(Cl)c(/C=C/C(=O)c3ccco3)cc2c1 | -1 | -1 | 1 | 24* | 92* | 86*
CC(=O)Nc1ccc(OCc2cn(CC(=O)c3ccc(O)cc3)nn2)cc1 | . | . | -6 | 68* | 83* | 53*
NS(=O)(=O)c1ccc(Oc2ccc(S(N)(=O)=O)cc2)cc1 | -4 | 0 | 3 | -5 | . | .
CNC(=O)C[C@H]1CC[C@@H]2[C@H](COc3ccc(NC(=O)c4cc(C)on4)cc3C(=O)N2C)O1 | . | . | -4 | . | . | .
CSC(=Nc1ccccc1)N=C(SCc1ccccc1)N(C)C | . | . | 1 | 81* | 96* | 57*
CC(=O)Nc1ccc(NC(=O)Nc2ccccc2C)cc1 | 21 | 0 | 4 | 5 | . | .
O=C(Cn1cc(/C=C\[N+](=O)[O-])c2ccccc21)Nc1ccccc1 | -6 | -2 | -2 | 27* | 96* | 83*
